Measurements as given in ChEMBL document CHEMBL1131066, “2-Substituted aminopyrido[2,3-d]pyrimidin-7(8H)-ones. structure-activity relationships against selected tyrosine kinases and in vitro and in vivo anticancer activity” (J Med Chem, 1998).

Columns and labels:
HT-29 [1] = assay: Weight change of HT-29 cell tumors in mice at […] peroral dose, days 15-29 administration; format: functional, organism-based; design: dose 8.3 mg/kg; details: Mus musculus
A-431 [2] = assay: Difference in days for treated (T) and control (C) A431 cell tumors to reach 750 mg in mice at 5 mg/kg peroral dose, days 7-21 administration; format: functional, Mus musculus; details: route oral
Procedure, shortened: (§1)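 Nude mice (NCr nu/nu), 18–22 g, 6–8 per group, randomized and implanted with serially passaged tumor fragments in the right axilla on day 0. Dosed by average cage weight. Vehicle was 50 mM sodium lactate buffer, pH 4.0, or a 0.5% methyl cellulose suspension for one compound. Cisplatin was given in saline. T − C is the difference in days for treated and control tumors to reach 750 mg.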

MCF7 [3] = assay: Weight change for MCF-7 cell tumors in mice at 5 mg/kg peroral dose, days 1-15 administration; format: functional, organism-based; design: dose 5 mg/kg; details: Mus musculus
Procedure, shortened: (§2)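 Tumor-bearing nude mice (NCr nu/nu, 18–22 g, 6–8 per group) were implanted in the right axilla with tumor fragments on day 0 and dosed by average cage weight. Vehicle was 50 mM sodium lactate pH 4.0, or 0.5% methyl cellulose suspension; cisplatin was given in saline. Host body weight change is given as the maximum treatment-related weight loss.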

MCF7 [4] = assay: Net reduction in tumor burden between first and last treatments of MCF-7 cells in mice at 5 mg/kg peroral dose, days 1-15 administration; format: functional, Mus musculus; details: route oral
Procedure, shortened: (§3)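 NCr nu/nu nude mice (18–22 g, 6–8 per group, randomized) had tumor fragments, kept by serial passage in nude mice, implanted in the right axilla on day 0. Mice were dosed by average cage weight on the listed days, over a range from toxic to ineffective doses. Vehicle was 50 mM sodium lactate pH 4.0 or 0.5% methyl cellulose suspension. Net log cell kill was taken between first and last treatments.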

Mus musculus [5] = assay: Weight change in PDGF-transfected mouse fibroblasts in mice at 12 mg/kg peroral dose, days 1-15 administration; format: functional; details: route oral; procedure, shortened: as §2
C6 [6] = assay: Net reduction in tumor burden between first and last treatments of C6 glioma cell tumors in mice at 10 mg/kg peroral dose, days 1-15 administration; format: functional, Mus musculus; details: route oral; procedure, shortened: as §3
[7] = biological target: Platelet-derived growth factor receptor (Mus musculus, UniProt P05622+P26618); assay: Inhibition of PDGF-induced autophosphorylation of PDGF-R in NIH3T3 cells
Mus musculus [8] = assay: Difference in days for treated (T) and control (C) PDGF-transfected mouse fibroblast tumors to reach 750 mg in mice at 12 mg/kg peroral dose, days 1-15 administration; format: functional; details: route oral; procedure, shortened: as §1
HT-29 [9] = assay: Difference in days for treated (T) and control (C) HT-29 cell tumors to reach 750 mg in mice at […] peroral dose, days 15-29 administration; format: functional, Mus musculus; details: route oral
Mus musculus [10] = assay: Ratio of treated and control PDGF-transfected mouse fibroblast tumor mass in mice at 12 mg/kg peroral dose, days 1-15 administration; format: functional; details: route oral
Procedure, shortened: (§4)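 Nude mice (NCr nu/nu), 6–8 per group, 18–22 g, tumor fragments implanted in right axilla on day 0 (A431, C6, MCF-7, or NIH3T3 carrying human PDGF receptor), dosed by average cage weight; vehicle 50 mM sodium lactate buffer pH 4.0 unless suspended in 0.5% methyl cellulose. %T/C = median treated/median control tumor mass ×100, last therapy day.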

A-431 [11] = assay: Weight change of A431 cell tumors in mice at 5 mg/kg peroral dose, days 7-21 administration; format: functional, Mus musculus; details: route oral; procedure, shortened: as §2
[12] = biological target: Fibroblast growth factor receptor 1 (Homo sapiens, UniProt P11362); assay: Inhibition of fibroblast growth factor receptor (FGFr)
Procedure, shortened: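 Recombinant kinases (PDGFr-β, FGFr-1, c-Src), enzyme inhibition IC50. Mean of at least two separate determinations, each done in triplicate; replicate values typically varied under 30%.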

MCF7 [13] = assay: Difference in days for treated (T) and control (C) MCF-7 cell tumors to reach 750 mg in mice at 5 mg/kg peroral dose, days 1-15 administration; format: functional, Mus musculus; details: route oral; procedure, shortened: as §1
[14] = biological target: Proto-oncogene tyrosine-protein kinase Src (Gallus gallus, UniProt P00523); assay: Inhibition of avian c-Src tyrosine kinase
[15] = biological target: Platelet-derived growth factor receptor (PDGFr) (Rattus norvegicus, UniProt P20786+Q05030); assay: Inhibition of PDGF-induced autophosphorylation of PDGF-R in C6 cells
COLO 205 [16] = assay: Difference in days for treated (T)and control (C) COLO 205 cell tumors to reach 750 mg in mice at […] peroral dose, days 9-23 administration; format: functional, Mus musculus; details: route oral
COLO 205 [17] = assay: Net reduction in tumor burden between first and last treatments of COLO 205 cell tumors in mice at […] peroral dose, days 9-23 administration; format: functional, Mus musculus; details: route oral
NIH3T3 [18] = assay: Inhibition of NIH3T3 proliferation by sulforhodamine B assay; format: functional, cell-based, Mus musculus; details: Mus musculus, NIH3T3
Mus musculus [19] = assay: Net reduction in tumor burden between the first and last treatments of PDGF-transfected fibroblast cells in mice at 12 mg/kg peroral dose, days 1-15 administration; format: functional; details: route oral; procedure, shortened: as §3
C6 [20] = assay: Ratio of treated and control C6 glioma cell tumor mass in mice at 10 mg/kg peroral dose, days 1-15 administration; format: functional, Mus musculus; details: route oral; procedure, shortened: as §4
[21] = biological target: Platelet-derived growth factor receptor beta (Mus musculus, UniProt P05622); assay: Inhibitory concentration was evaluated against Platelet-derived growth factor receptor beta (PDGFr) tyrosine kinase
SK-OV-3 [22] = assay: Difference in days for treated (T) and control (C) SKOV-3 cell tumors to reach 750 mg in mice at […] peroral dose, days 15-29 administration; format: functional; details: route oral
MCF7 [23] = assay: Ratio of treated and control MCF-7 tumor mass in mice at 5 mg/kg peroral dose, days 1-15 administration; format: functional, Mus musculus; details: route oral; procedure, shortened: as §4
SK-OV-3 [24] = assay: Weight change of SK-OV-3 cell tumors in mice at […] peroral dose, days 15-29 administration; format: functional, organism-based; design: dose 8.9 mg/kg
COLO 205 [25] = assay: Weight change of COLO 205 cell tumors in mice at […] peroral dose, days 9-23 administration; format: functional, organism-based; design: dose 8.9 mg/kg; details: Mus musculus
A-431 [26] = assay: Net reduction in tumor burden between first and last treatments of A431 cell tumors in mice at 5 mg/kg peroral dose, days 7-21 administration; format: functional, Mus musculus; details: route oral; procedure, shortened: as §3
NIH3T3 [27] = assay: Growth of NIH3T3 cell colonies in soft agar with discontinued treatment; format: functional, cell-based; details: Mus musculus
Procedure, shortened: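 PDGF-B-transfected NIH3T3 (NIH3T3/PDGF) cells exposed 3 days to a concentration series, washed free of inhibitor, plated in drug-free soft agar; colonies stained and counted after two weeks. IC50; mean of two experiments, each in duplicate.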

SK-OV-3 [28] = assay: Ratio of treated and control SKOV-3 cell tumor mass in mice at […] peroral dose, days 15-29 administration; format: functional; details: route oral
NIH3T3 [29] = assay: Growth of NIH3T3 cell colonies in soft agar with continuous treatment; format: functional, cell-based; details: Mus musculus
Procedure, shortened: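 Soft agar cloning used PDGF-B-transfected NIH3T3 (NIH3T3/PDGF) cells. Cells were exposed 3 days to a concentration series, then plated in soft agar with the matching compound concentration kept present. Colonies were stained and counted after two weeks. IC50; mean of two experiments, each in duplicate.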

C6 [30] = assay: Weight change of C6 glioma tumor cells in mice at 10 mg/kg peroral dose, days 1-15 administration; format: functional, Mus musculus; details: route oral; procedure, shortened: as §2
C6 [31] = assay: Difference in days for treated (T) and control (C) C6 glioma cell tumors to reach 750 mg in mice at 10 mg/kg peroral dose, days 1-15 administration; format: functional, Mus musculus; details: route oral; procedure, shortened: as §1
COLO 205 [32] = assay: Ratio of treated and control COLO 205 cell tumor mass in mice at […] peroral dose, days 9-23 administration; format: functional, Mus musculus; details: route oral
C6 [33] = assay: C6 cell growth in soft agar with continuous treatment; format: functional, cell-based, Rattus norvegicus; details: Rattus norvegicus, C6
Procedure, shortened: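 C6 rat glioma cells (F10 Ham's with 15% horse serum, 2.5% fetal calf serum) exposed 3 days to a concentration series, then plated in soft agar with compound still present at the same concentration; colonies stained and counted after two weeks. IC50; mean of two experiments, each in duplicate.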

C6 [34] = assay: Inhibition of C6 cell proliferation in sulforhodamine B assay; format: functional, cell-based, Rattus norvegicus; details: Rattus norvegicus, C6
Procedure, shortened: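 C6 rat glioma cells (F10 Ham's, 15% horse serum, 2.5% fetal calf serum) seeded and allowed 24 h to attach, then given serial 2-fold compound dilutions; 4 d at 37 °C, 5% CO2; growth read by sulforhodamine B staining. IC50; mean of two experiments, each in triplicate.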

A-431 [35] = assay: Ratio of treated and control A431 cell tumor mass in mice at 5 mg/kg peroral dose, days 7-21 administration; format: functional, Mus musculus; details: route oral; procedure, shortened: as §4
C6 [36] = assay: C6 cell growth in soft agar with discontinued treatment; format: functional, cell-based, Rattus norvegicus; details: Rattus norvegicus, C6
Procedure, shortened: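 C6 rat glioma cells given 3-day exposure to a concentration series, then washed free of inhibitor and plated in drug-free soft agar; colonies stained and counted after two weeks. IC50; mean of two experiments, each in duplicate.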

Chain of Platelet-derived growth factor receptor beta (P05622 whole entry): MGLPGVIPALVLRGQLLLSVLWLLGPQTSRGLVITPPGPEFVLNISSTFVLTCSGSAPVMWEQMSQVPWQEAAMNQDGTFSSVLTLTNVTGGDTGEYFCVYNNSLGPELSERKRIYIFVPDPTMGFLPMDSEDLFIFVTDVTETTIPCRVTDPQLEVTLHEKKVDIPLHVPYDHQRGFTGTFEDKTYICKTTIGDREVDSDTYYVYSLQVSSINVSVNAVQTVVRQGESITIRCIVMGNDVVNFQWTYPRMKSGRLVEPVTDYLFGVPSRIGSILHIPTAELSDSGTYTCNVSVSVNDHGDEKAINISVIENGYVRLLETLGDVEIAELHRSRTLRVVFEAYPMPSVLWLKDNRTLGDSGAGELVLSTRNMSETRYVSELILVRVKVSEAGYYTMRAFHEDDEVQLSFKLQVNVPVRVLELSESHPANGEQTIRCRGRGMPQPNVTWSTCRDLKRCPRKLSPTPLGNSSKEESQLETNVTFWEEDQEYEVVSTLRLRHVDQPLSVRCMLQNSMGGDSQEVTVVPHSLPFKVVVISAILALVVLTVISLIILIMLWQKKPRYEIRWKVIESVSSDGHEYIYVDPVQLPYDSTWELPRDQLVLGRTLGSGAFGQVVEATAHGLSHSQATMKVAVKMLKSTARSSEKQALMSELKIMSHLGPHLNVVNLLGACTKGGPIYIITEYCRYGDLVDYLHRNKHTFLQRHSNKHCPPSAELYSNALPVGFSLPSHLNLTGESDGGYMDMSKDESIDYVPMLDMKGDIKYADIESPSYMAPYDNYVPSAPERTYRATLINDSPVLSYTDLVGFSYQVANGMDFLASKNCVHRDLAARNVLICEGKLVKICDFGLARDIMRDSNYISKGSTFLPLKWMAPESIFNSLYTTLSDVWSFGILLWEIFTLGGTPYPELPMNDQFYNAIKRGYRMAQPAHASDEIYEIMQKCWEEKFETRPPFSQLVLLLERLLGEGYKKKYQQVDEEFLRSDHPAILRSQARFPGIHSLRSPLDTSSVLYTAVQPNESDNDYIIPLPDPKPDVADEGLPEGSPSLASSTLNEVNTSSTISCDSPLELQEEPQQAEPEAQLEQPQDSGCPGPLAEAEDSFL
Chain of Fibroblast growth factor receptor 1 (P11362 whole entry): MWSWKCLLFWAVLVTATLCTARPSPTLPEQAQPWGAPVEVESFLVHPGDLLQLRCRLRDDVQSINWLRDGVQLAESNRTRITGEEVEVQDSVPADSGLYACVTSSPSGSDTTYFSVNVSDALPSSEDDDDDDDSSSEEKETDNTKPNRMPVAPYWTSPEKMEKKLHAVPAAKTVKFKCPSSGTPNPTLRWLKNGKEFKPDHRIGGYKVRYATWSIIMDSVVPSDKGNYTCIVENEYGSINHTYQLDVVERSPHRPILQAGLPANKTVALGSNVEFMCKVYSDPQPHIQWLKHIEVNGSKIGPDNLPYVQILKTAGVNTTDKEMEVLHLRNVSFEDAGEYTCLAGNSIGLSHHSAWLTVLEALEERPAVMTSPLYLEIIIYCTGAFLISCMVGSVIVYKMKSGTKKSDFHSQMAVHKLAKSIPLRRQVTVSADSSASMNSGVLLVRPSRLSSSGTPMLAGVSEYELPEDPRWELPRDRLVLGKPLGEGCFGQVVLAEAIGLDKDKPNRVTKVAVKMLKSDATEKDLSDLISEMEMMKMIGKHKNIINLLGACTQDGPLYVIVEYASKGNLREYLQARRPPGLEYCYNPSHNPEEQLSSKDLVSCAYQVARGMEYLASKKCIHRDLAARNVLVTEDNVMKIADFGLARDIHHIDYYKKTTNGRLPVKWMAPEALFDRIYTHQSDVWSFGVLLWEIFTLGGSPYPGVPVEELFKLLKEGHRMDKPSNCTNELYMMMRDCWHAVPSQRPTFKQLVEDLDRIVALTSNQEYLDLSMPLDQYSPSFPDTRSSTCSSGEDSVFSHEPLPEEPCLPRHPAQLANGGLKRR

## CCN(CC)CCOc1ccc(Nc2ncc3cc(-c4c(Cl)cccc4Cl)c(=O)n(CC)c3n2)cc1
HT-29 [1]
  Weight change: Weight gain
A-431 [2]
  T-C: 3.3 days
MCF7 [3]
  Weight change: Weight gain
MCF7 [4]
  Net cell kill: 0.2 log10
Mus musculus [5]
  Weight change: -2.6 g
C6 [6]
  Net cell kill: -0.9 log10
[7]
  IC50: 1.7 nM
Mus musculus [8]
  T-C: 5.9 days
HT-29 [9]
  T-C: -4.8 days
Mus musculus [10]
  Ratio: 13%
A-431 [11]
  Weight change: -2.7 g
[12]
  IC50: 30 nM
MCF7 [13]
  T-C: 18.3 days
[14]
  IC50: 17 nM
[15]
  IC50: 1 nM
COLO 205 [16]
  T-C: 10.3 days
COLO 205 [17]
  Net cell kill: -0.2 log10
NIH3T3 [18]
  IC50: 410 nM
Mus musculus [19]
  Net cell kill: -1.2 log10
C6 [20]
  Ratio: 56%
[21]
  IC50: 150 nM
SK-OV-3 [22]
  T-C: -0.8 days
MCF7 [23]
  Ratio: 51%
SK-OV-3 [24]
  Weight change: Weight gain
COLO 205 [25]
  Weight change: Weight gain
A-431 [26]
  Net cell kill: -0.6 log10
NIH3T3 [27]
  IC50: 17 nM
SK-OV-3 [28]
  Ratio: 106%
NIH3T3 [29]
  IC50: 1.5 nM
C6 [30]
  Weight change: -1.2 g
C6 [31]
  T-C: 3 days
COLO 205 [32]
  Ratio: 57%
C6 [33]
  IC50: 120 nM
C6 [34]
  IC50: 350 nM
A-431 [35]
  Ratio: 96%
C6 [36]
  IC50: 400 nM
